These results are taken from ChEMBL document CHEMBL3091418, “Discovery of a novel activator of 5-lipoxygenase from an anacardic acid derived compound collection” (Bioorg Med Chem, 2013).

A word on the inhibition: it is how much of the control response was suppressed. Usually pKi stands for the Ki on a negative log10 scale, so that one unit is a factor of ten. A high value points to a small Ki.

In data set [1] the target is T1, Polyunsaturated fatty acid 5-lipoxygenase (Homo sapiens) (UniProt P09917).
T1 sequence (whole entry): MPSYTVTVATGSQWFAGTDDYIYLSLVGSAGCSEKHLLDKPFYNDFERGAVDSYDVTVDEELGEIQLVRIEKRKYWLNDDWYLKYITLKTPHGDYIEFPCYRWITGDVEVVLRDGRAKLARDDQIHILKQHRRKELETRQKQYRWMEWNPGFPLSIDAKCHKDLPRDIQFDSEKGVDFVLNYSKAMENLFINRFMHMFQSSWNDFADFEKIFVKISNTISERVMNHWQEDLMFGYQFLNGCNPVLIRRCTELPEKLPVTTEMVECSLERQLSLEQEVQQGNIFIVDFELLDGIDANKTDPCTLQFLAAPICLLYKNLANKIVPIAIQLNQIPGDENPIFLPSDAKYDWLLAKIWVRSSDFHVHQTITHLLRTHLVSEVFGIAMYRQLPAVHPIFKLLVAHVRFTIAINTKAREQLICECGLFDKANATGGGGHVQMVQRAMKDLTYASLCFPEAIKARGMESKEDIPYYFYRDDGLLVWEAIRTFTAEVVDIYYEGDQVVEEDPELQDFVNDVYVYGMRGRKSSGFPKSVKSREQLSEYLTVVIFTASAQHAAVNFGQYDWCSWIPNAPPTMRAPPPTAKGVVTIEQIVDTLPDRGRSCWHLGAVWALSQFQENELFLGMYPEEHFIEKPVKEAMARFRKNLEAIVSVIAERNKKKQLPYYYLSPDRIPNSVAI
Put plainly: Modulation of human 5-LOX using arachidonic acid as substrate at 50 uM. An outline of the steps:
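Human 5-LOX in Tris pH 7.5 buffer with EDTA and CaCl2, pre-incubated 10 min with 50 μM compound. Substrate was arachidonic acid, 100 μM final. Residual activity measured by UV absorbance of conjugated diene product, relative to an uninhibited control.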

Data set [2] deals with T1, Polyunsaturated fatty acid 5-lipoxygenase (Homo sapiens). Put plainly: Modulation of human 5-LOX using linoleic acid as substrate at 50 uM. In short, it runs like this: (§1)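 Recombinant human 5-LOX (1:4000 dilution) in 50 mM Tris pH 7.5 with 2 mM EDTA, 2 mM CaCl2 and ATP, pre-incubated 10 min at room temperature with 50 μM compound (DMSO stock diluted in buffer). Linoleic acid (100 μM final) then added. Conjugated-diene HPOD formation read at 234 nm over 20 min, starting after 10 s mixing. Activity given relative to DMSO control (100%) and no-enzyme blank (0%). Triplicate.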

The target is the same in data set [3]. Put plainly: Binding affinity to human 5-LOX-linoleic acid complex by Lineweaver-Burk plot analysis.
For data set [4] the target is unchanged. Put plainly: Binding affinity to human 5-LOX using linoleic acid as substrate by Lineweaver-Burk plot analysis.
Data set [5] shares this target. Put plainly: Binding affinity to human 5-LOX-linoleic acid complex at <10 uM by Lineweaver-Burk plot analysis relative to human 5-LOX.
The target is the same in data set [6]. Put plainly: Non-essential mixed type activation of human 5-LOX assessed as increase in Vmax (app) at 12.5 to 25 uM by Michaelis-Menten/ Lineweaver-Burk plot analysis in presence of linoleic acid. In short, it runs like this: (§2)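 Human 5-LOX, conjugated diene read at 234 nm (ε = 25000 M−1cm−1). ATP fixed at 100 μM, linoleic acid varied over 37.5–300 μM, activator at 0, 12.5 or 25 μM. Km(app) and Vmax(app) taken from Michaelis-Menten and Lineweaver-Burk plots. Triplicate, mean ± SD.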

The target is the same in data set [7]. Put plainly: Non-essential mixed type activation of human 5-LOX assessed as decrease in Km (app) at 12.5 to 25 uM by Michaelis-Menten/ Lineweaver-Burk plot analysis in presence of lonoleic acid. An outline of the steps: as §2
Data set [8] shares this target. Put plainly: Non-competitive activation of human 5-LOX using linoleic acid as substrate assessed as increase in Vmax (app) at 12.5 to 25 uM by Lineweaver-Burk plot analysis in presence of ATP. An outline of the steps: (§3)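 Human 5-LOX, UV assay at 234 nm as in screening. Initial velocities measured with ATP varied over 12.5–200 μM, linoleic acid fixed at 100 μM, and activator at 0, 12.5 or 25 μM. Vmax(app) and Km(app) obtained from Michaelis-Menten and Lineweaver-Burk plots. Triplicate.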

Data set [9] has the same target. Put plainly: Non-competitive activation of human 5-LOX using linoleic acid as substrate assessed as increase in Vmax (app) at 12.5 to 25 uM by Michaelis-Menten equation analysis in presence of ATP. In short, it runs like this:
as §3

For data set [10] the target is unchanged. Put plainly: Activation of human 5-LOX using lionleic acid as substrate assessed as formation of 13-HPOD incubated for 10 mins prior to substrate addition measured after 10 secs by UV absorbance assay. In short, it runs like this: as §1
The nature of data set [11]: Critical micelle concentration of the compound in 50 mM Tris buffer containing 2 mM EDTA, 2 mM CaCl2 at pH 7.5 at 19 degC. It is filed as ADME. In short, it runs like this:
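Surface tension measured across a range of compound concentrations in the 5-LOX assay buffer at room temperature (19 °C) and plotted against log concentration. The CMC was read from this plot.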

The target of data set [12] is T1, Polyunsaturated fatty acid 5-lipoxygenase (Homo sapiens). Put plainly: Activation of human 5-LOX using lionleic acid as substrate assessed as formation of 13-HPOD at 50 uM incubated for 10 mins prior to substrate addition measured after 10 secs by UV absorbance assay. An outline of the steps:
as §1

For data set [13], the target named is T2, Prostaglandin G/H synthase 2 (Homo sapiens) (UniProt P35354).
T2 sequence (whole entry): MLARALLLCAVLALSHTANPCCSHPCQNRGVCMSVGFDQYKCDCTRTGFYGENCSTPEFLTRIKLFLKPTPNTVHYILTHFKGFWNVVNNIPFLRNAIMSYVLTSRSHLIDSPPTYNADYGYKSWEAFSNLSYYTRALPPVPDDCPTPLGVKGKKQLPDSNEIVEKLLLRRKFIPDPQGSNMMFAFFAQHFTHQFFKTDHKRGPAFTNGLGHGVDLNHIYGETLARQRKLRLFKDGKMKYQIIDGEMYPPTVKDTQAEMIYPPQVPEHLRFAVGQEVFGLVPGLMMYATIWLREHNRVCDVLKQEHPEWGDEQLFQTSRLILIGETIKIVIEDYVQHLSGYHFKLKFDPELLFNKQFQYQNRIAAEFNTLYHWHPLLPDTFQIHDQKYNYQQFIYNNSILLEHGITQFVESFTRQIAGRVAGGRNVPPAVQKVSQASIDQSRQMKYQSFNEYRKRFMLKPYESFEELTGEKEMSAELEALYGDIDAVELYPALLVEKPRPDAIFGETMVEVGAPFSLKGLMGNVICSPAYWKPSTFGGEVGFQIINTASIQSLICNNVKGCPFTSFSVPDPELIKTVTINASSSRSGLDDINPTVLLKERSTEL
Put plainly: Inhibition of human COX2 using arachidonic acid as substrate assessed as formation of TMPD at 50 uM incubated for 5 mins prior to substrate addition measured after 5 mins by spectrophotometry. An outline of the steps:
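Human recombinant COX-2 (1:1000) in 0.1 M Tris pH 8.0 with hematin, pre-incubated 5 min at room temperature with 50 μM compound. TMPD and arachidonic acid then added and incubated 5 min at room temperature. Oxidized TMPD read at 550 nm. Controls: DMSO (100%) and no arachidonic acid. Triplicate, mean ± SD.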

Data set [14] concerns the target T1, Polyunsaturated fatty acid 5-lipoxygenase (Homo sapiens). Put plainly: Inhibition of human 5-LOX using lionleic acid as substrate assessed as formation of 13-HPOD at 50 uM incubated for 10 mins prior to substrate addition measured after 10 secs by UV absorbance assay. In short, it runs like this:
as §1

Data set [15] can be described thus: Critical micelle concentration of the compound in 50 mM Tris buffer with 2 mM EDTA and 2 mM CaCl2 at pH 7.5 at 19 degC.
Data set [16] deals with T3, Polyunsaturated fatty acid 5-lipoxygenase (Homo sapiens, UniProt P09917).
T3 sequence (P09917 whole entry): T1 sequence (whole entry)
Put plainly: Binding affinity to human 5-LOX-linoleic acid complex. In short, it runs like this:
(§4)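 Human 5-LOX in 50 mM Tris pH 7.5 with 2 mM EDTA and 2 mM CaCl2, pre-incubated 10 min at room temperature with the modulator at fixed 0–50 μM. Linoleic acid was varied 37.5–300 μM with ATP at 100 μM. Initial rates came from the 234 nm diene absorbance, in triplicate. Dissociation constants for free and substrate-bound enzyme were derived by Lineweaver-Burk slope/intercept re-plots.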

In data set [17] the target is T3, Polyunsaturated fatty acid 5-lipoxygenase. Put plainly: Binding affinity to human 5-LOX using linoleic acid as substrate. In short, it runs like this: as §4

The structures appear in SMILES notation. pKi: −log10 of the molar value. Calls of active or inactive are those of the source. The rule behind the calls is not given here.

Regarding `CCCCCOc1ccc(COc2cccc(O)c2C(=O)[O-])cc1.[K+]`, the outcome in data set [1] was inactive. Also, the result in [2], in [6], in data set [7], in data set [8], in [9] and in data set [12] was Active. Moreover, the Ka is 380 nM in [3] and 8.65 µM in data set [4]. In [5], this compound displayed a fold change (FC) of 50. For the same compound, the Activity result in data set [10] is “Dose-dependent effect”. The same compound had a CMC in data set [11] of 628 µM. The inhibition in [13] is less than 50%.

For the compound `CCCCCCCc1ccc(CCc2cc(O)cc(O)c2C(=O)O)cc1`, in data set [13], the inhibition is less than 50%.

For the compound `CCCCCCCCCOc1cccc(COc2cccc(O)c2C(=O)O)c1`, the inhibition in [13] is less than 50%.

`Oc1ccccc1-c1nc2ccccc2o1`: the inhibition in data set [13] was found to be 50%. In data set [14], the inhibition entry is “inactive”.

For the compound `CCCCCCCCCCCCCCCc1cccc(O)c1C(=O)O`, the inhibition in [13] was less than 50%. For the same compound, the inhibition entry in data set [14] is “Active”.

As to `CCCCCCCOc1ccc(COc2cccc(O)c2C(=O)O)cc1`, the inhibition in [13] was less than 50%. For the same compound, the inhibition result in [14] is “inactive”.

In the case of `CCCCCCCCCCc1ccc(CCc2cc(O)cc(O)c2C(=O)O)cc1`, the inhibition in data set [13] was less than 50%.

`CCCCCCCc1ccc(CCc2cccc(O)c2C(=O)O)cc1`: in data set [13], the inhibition is less than 50%.

For the compound `CCCCCc1cccc(O)c1C(=O)O`, the inhibition in data set [13] was less than 50%. For the same compound, the inhibition entry in data set [14] is “Active”.

Turning to `CCCCC/C=C\C/C=C\CCCCCCCC(=O)O` [LINOLEIC ACID], the CMC in data set [15] amounted to 185 µM.

In the case of `CCCCCCCCCCCCCCOc1cccc(O)c1C(=O)O`, in [13], the inhibition is less than 50%.

`CCCCCCCCCCCCCCCc1cc(O)cc(O)c1C(=O)O`: the inhibition in data set [13] was less than 50%. In data set [14], the inhibition entry is “Active”.

On to `CCCCCCCOc1cccc(COc2cccc(O)c2C(=O)O)c1`, for which the inhibition in data set [13] was less than 50%.

In the case of `CCCCCCCCCOc1ccc(COc2cccc(O)c2C(=O)O)cc1`, the inhibition in data set [13] was less than 50%. For the same compound, the inhibition result in data set [14] was “inactive”.

With `CC(C)CCCC(C)CCOc1ccc(COc2cccc(O)c2C(=O)[O-])cc1.[K+]` (configuration not stated), the result in data set [1] was inactive. Besides, the outcome in data set [2] was Active. Besides, the pKi in data set [16] was 3.85; in data set [17] it was 4.15. For the same compound, in data set [11], the CMC worked out at 395 µM. Besides, the inhibition is less than 50% in data set [13] and 50% in data set [14].

For `CCCCCCCCCCc1cccc(O)c1C(=O)O`, the inhibition in data set [13] was less than 50%. Besides, the inhibition result in data set [14] is “Active”.

Turning to `CCCCCCCCCOc1cccc(O)c1C(=O)O`, the inhibition in [13] is less than 50%.
